Measured values taken from ChEMBL document CHEMBL1134251, “Quinazolines as cyclin dependent kinase inhibitors” (Bioorg Med Chem Lett, 2001).

How the values were obtained:
[1] = molecular target: Cyclin-dependent kinase 4/cyclin D1 (Homo sapiens, UniProt P11802); assay: In vitro inhibitory activity against human cyclin dependent kinase (CDK4/D1); type: protein-complex assay
[2] = molecular target: Cyclin-dependent kinase 2/cyclin E (Homo sapiens, UniProt P24941); assay: In vitro inhibitory activity against human cyclin dependent kinase (CDK2/E); type: protein-complex assay
[3] = molecular target: Cyclin-dependent kinase 4/cyclin D1 (Homo sapiens) (UniProt P11802+P24385); assay: Inhibition of human cyclin dependent kinase 4 (CDK4/D1) at 50 uM; type: protein-complex assay; parameters: scale not given: the % may be the effect or the level left
HCT-116 = assay: Inhibition SRB HCT 116 cancer cell proliferation; type: functional, cell-based; settings: Homo sapiens
Procedure, shortened: (§1)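 Growth-inhibition assay in HCT 116 cancer cells, with IC50 as the read-out. AG1523 cells are normal human fibroblasts and were run under the same assay conditions as HCT 116.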

[4] = molecular target: T1, Cyclin-dependent kinase 1/cyclin B (Homo sapiens, UniProt P06493); assay: Inhibition of human cyclin dependent kinase 1 (CDC2/B); type: protein-complex assay
[5] = molecular target: Cyclin-dependent kinase 2/cyclin A (Homo sapiens, UniProt P24941); assay: Inhibition of human cyclin dependent kinase 2 (CDK2/A); type: protein-complex assay
AG1523 = assay: Inhibition of SRB AG1523 cancer cell proliferation; type: functional, cell-based; settings: Homo sapiens, in the assay text read “normal human fibroblast cell” for “cancer cell”; procedure, shortened: as §1
[6] = Inhibition of human cyclin dependent kinase 6 (CDK6/D2)
[7] = molecular target: T1, Cyclin-dependent kinase 1/cyclin B; assay: Inhibition of human cyclin dependent kinase 1 (CDK1/B); type: protein-complex assay

Chain of Cyclin-dependent kinase 4/cyclin D1 (P11802 whole entry): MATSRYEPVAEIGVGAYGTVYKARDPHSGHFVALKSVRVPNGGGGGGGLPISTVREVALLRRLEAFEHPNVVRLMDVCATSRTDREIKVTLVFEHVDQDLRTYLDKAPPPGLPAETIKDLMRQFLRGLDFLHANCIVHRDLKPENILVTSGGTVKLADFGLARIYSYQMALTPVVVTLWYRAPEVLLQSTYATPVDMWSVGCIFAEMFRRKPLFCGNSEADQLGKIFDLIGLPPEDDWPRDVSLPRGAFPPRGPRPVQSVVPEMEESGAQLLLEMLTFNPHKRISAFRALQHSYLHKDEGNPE
Chain of Cyclin-dependent kinase 4/cyclin D1 (P24385 whole entry, further chain): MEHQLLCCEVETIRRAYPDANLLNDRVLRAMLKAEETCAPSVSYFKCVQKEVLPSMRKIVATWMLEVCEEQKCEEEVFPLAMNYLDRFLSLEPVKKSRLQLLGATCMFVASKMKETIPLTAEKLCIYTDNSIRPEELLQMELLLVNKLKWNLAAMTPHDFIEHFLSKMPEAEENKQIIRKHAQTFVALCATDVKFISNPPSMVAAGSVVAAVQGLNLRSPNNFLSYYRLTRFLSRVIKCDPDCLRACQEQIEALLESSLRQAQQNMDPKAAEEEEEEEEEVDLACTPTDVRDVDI

Row | Compound | IC50 [1] | IC50 [2] | also measured
1 | Fc1cc(F)cc(CNc2nc(C(F)(F)F)nc3ccccc23)c1 | > 19 µM | 8.9 µM | –
2 | CC(Nc1nc(C(F)(F)F)nc2ccccc12)c1ccc(F)cc1 (stereo not drawn) | – | 16.5 µM | Activity [3]: 35%
3 | C[C@H](Nc1nc(C(F)(F)F)nc2ccccc12)c1ccccc1 | – | 31 µM | Activity [3]: 40%
4 | CC(C)(C)Nc1nc(-c2ccccc2)nc2ccccc12 | > 361 µM | – | –
5 | CC(C)(C)Nc1nc(C(F)(F)F)nc2ccc(-c3ccco3)cc12 | > 3 µM | 1.2 µM | –
6 | COc1cccc(-c2ccc3nc(C(F)(F)F)nc(NC(C)(C)C)c3c2)c1 | > 6.7 µM | 3.3 µM | –
7 | CC(C)(C)Nc1nc(C(F)(F)F)nc2ccc(-c3cccs3)cc12 | 6.4 µM | 1.18 µM | –
8 | OC1CCCN(c2nc(C(F)(F)F)nc3ccccc23)C1 (stereo not drawn) | > 84 µM | 32.4 µM | –
9 | CC(C)(C)Nc1nc(C(F)(F)F)nc2ccc(-c3cccc(C(N)=O)c3)cc12 | > 2.5 µM | 1.3 µM | –
10 | CC(C)(C)Nc1nc(C(F)(F)F)nc2ccc(-c3ccc(-c4cccnc4)cc3)cc12 | 8.3 µM | 1.2 µM | –
11 | CC(C)(C)Nc1nc(C(F)(F)F)nc2ccc(-c3cccc(N)c3)cc12 | > 2.1 µM | – | –
12 | CC(C)(C)Nc1nc(C(F)(F)F)nc2ccc(-c3ccccc3)cc12 | 7.7 µM | 1.8 µM | –
13 | CCOC(=O)c1nc(NC(C)(C)C)c2ccccc2n1 | 168 µM | > 5.8 µM | –
14 | CC(C)(C)Nc1nc(C(F)(F)F)nc2ccc(NC=O)cc12 | 14 µM | 0.925 µM | IC50 (HCT-116): 5.72 µM
15 | CC(C)(C)Nc1nc(C(F)(F)F)nc2ccc(-c3ccc(Cl)cc3Cl)cc12 | > 2.4 µM | > 12 µM | –
16 | CC(C)(C)Nc1nc(C(F)(F)F)nc2ccc(-c3cccc(O)c3)cc12 | 12 µM | 1 µM | –
17 | CC(C)(C)Nc1nc(C(=O)O)nc2ccccc12 | > 408 µM | > 815 µM | –
18 | CC(Nc1nc(C(F)(F)F)nc2ccccc12)c1ccccc1 (stereo not drawn) | 59 µM | 6.8 µM | –
19 | CC(C)(C)Nc1ncnc2ccccc12 | > 248 µM | > 50 µM | –
20 | CC(C)S(=O)(=O)Nc1nc(C(F)(F)F)nc2ccccc12 | > 157 µM | > 31 µM | –
21 | CC(C)(C)Nc1nc(C(Cl)(Cl)Cl)nc2ccccc12 | 11.9 µM | 6.1 µM | IC50 [4]: 23 µM; IC50 [5]: 25.8 µM; IC50 (HCT-116): 25 µM

Row | Compound | IC50 [1] | IC50 [2] | also measured
22 | COc1ccc(-c2ccc3nc(C(F)(F)F)nc(NC(C)(C)C)c3c2)cc1 | > 27 µM | 10 µM | –
23 | CC(C)(C)Nc1nc(C(F)(F)F)nc2ccc(-c3ccc(Cl)cc3)cc12 | > 26 µM | 2.6 µM | –
24 | CC(C)(C)Nc1nc(C(F)(F)F)nc2ccc(-c3ccc(O)cc3)cc12 | 11 µM | 0.7 µM | –
25 | CCCC(C)Nc1nc(C(F)(F)F)nc2ccccc12 (stereo not drawn) | 119 µM | 245 µM | –
26 | COc1ccccc1-c1ccc2nc(C(F)(F)F)nc(NC(C)(C)C)c2c1 | > 2.7 µM | 1 µM | –
27 | CC(C)(CO)Nc1nc(C(F)(F)F)nc2ccccc12 | 15 µM | 2.3 µM | –
28 | Fc1cccc(CNc2nc(C(F)(F)F)nc3ccccc23)c1 | > 39 µM | 15.6 µM | –
29 | CC(C)(C)Nc1nc(C(F)(F)F)nc2ccccc12 | 14.3 µM | 1.5 µM | IC50 (AG1523): > 74 µM; IC50 (HCT-116): 20.6 µM
30 | C[C@@H](Nc1nc(C(F)(F)F)nc2ccccc12)c1ccccc1 | 39 µM | 3.2 µM | –
31 | CC(C)(C)Nc1nc(C(N)=O)nc2ccccc12 | > 490 µM | 164 µM | –
32 | CC(C)(Nc1nc(C(F)(F)F)nc2ccccc12)c1ccccc1 | > 151 µM | 14 µM | –
33 | CC(C)(C)Nc1nc(C(F)(F)F)nc2ccc(O)cc12 | 18 µM | 1.15 µM | IC50 (AG1523): > 18 µM; IC50 (HCT-116): 7.3 µM
34 | CC(C)(C)Nc1nc(C(F)(F)F)nc2ccc(-c3ccsc3)cc12 | 3.55 µM | 0.545 µM | IC50 (AG1523): > 28 µM; IC50 (HCT-116): 18.4 µM
35 | CC(C)(C)Nc1nc(C(F)(F)F)nc2ccc(-c3ccc(N)cc3)cc12 | > 1.1 µM | 1.1 µM | –
36 | CCC(C)(C)Nc1nc(C(F)(F)F)nc2ccccc12 | 16.8 µM | 1.4 µM | –
37 | CC(C)(C)Nc1nc(Nc2ccccc2)nc2ccccc12 | > 171 µM | > 34 µM | –
38 | OCC1CCCN1c1nc(C(F)(F)F)nc2ccccc12 (stereo not drawn) | 63 µM | 14.8 µM | –
39 | CC(C)(C)Nc1nc(C(F)(F)F)nc2ccc(-c3cccnc3)cc12 | 8.3 µM | – | –
40 | CC(C)(C)Nc1nc(C(F)(F)F)nc2ccc(C(F)(F)F)cc12 | > 37 µM | 0.79 µM | IC50 [6]: 56 µM; IC50 [7]: > 0.74 µM; IC50 (AG1523): > 59 µM; IC50 [5]: 2.05 µM; IC50 (HCT-116): 18.6 µM
41 | CC(C)(C)Nc1nc(C(F)(F)C(F)(F)F)nc2ccccc12 | > 20 µM | 11.9 µM | –
42 | C#CC(C)(C)Nc1nc(C(Cl)(Cl)Cl)nc2ccccc12 | 24 µM | 13.5 µM | IC50 [7]: 35 µM; IC50 (HCT-116): 15 µM
